In the library only some 12% were active in any assay of this set; here they are far more common.
Cl transport mod – KCC2 (human) Cl- transport modulation. AID 1456. KCC2 cells, thallium flux FluoZin-2 fluorescence. actives 2.2% (n = 190,000). Q9H2X9. B-score of Tl+ flux slope (higher = more flux/activation; lower = inhibition) at 10 µM;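 active = thallium flux slope and its plate-corrected score both differing from the plate sample mean at a set confidence after two filtering rounds, in either direction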;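 also: slope of fluorescence scaled to starting intensity during 10 to 20 s after thallium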
L major viab – reduces viability of Leishmania major promastigotes; inhibition, % at 10 µM; resazurin fluorescence viability; AID 1063; actives 9% (n = 200,000); in the data active = inhibition above about 50%;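 also: promastigotes grown with compound for 44 hours at 28 °C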
Diaph act CS – activates diaphorase or chemically reduces, flagging diaphorase assay artifacts; Diaphorase/resazurin coupled assay, resorufin fluorescence, 16 min; hits give high values; 1 = vehicle wells, 0 = NADH-free wells; activation factor at 20 µM; actives 0.005% (n = 190,000); AID 1229;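 active = diaphorase activity raised at least twofold by the compound at 20 µM; inactive = activation factor below 2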
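test system = bacterial diaphorase enzyme (C. kluyveri) | quantity = enzyme 0.07 U/mL final | reagent = NADH substrate 0.114 mM plus resazurin dye 0.1 mM, final | incubation = 16 min enzyme reaction, ambient temperature | buffer or medium = HEPES pH 7.4 buffer with MgCl2 and Tween 20 | signal = fluorescence of resorufin, 544 nm excitation, 590 nm emission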
WT yeast gro inh – growth inhibition of WT yeast, mitochondrial fusion screen. inhibition, % at 10 µM. mitochondrial fusion phenotypic screen, WT strain. actives 2.1% (n = 190,000). AID 1362; in the data active = inhibition above about 58%; tested in S. cerevisiae
Diaph inh CS – diaphorase inhibition or chemical oxidation counter-screen. inhibition, % at 20 µM. actives 0.69% (n = 190,000). diaphorase resazurin-to-resorufin fluorescence, NADH, 16 min; bacterial (C. kluyveri) enzyme, not human;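 active = primary screen inhibition at 20 µM above a set limit, cut at about 50% in these data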
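Test system: Clostridium kluyveri diaphorase enzyme / Quantity: diaphorase at 0.14 U/mL in enzyme working solution / Incubation: 16-min room-temperature incubation before reading / Benchmarks: NADH-free wells as positive control, DMSO-only neutral wells / Signal: resorufin fluorescence 544/590 nm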
ROMK primary – modulates human ROMK potassium channel activity | actives 2% (n = 130,000) | B-score at 10 µM | AID 1918 | P48048 | Tet-inducible ROMK, thallium flux fluorescence; actives lie on both sides;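 active = signal ratio slope over the read window, or its plate-corrected B-score, at least 3 SD from the plate mean, either direction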;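 also: B-score of the F/F0 ratio slope over 7 to 12 s after thallium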
Target sequence (P48048 whole entry, looked up): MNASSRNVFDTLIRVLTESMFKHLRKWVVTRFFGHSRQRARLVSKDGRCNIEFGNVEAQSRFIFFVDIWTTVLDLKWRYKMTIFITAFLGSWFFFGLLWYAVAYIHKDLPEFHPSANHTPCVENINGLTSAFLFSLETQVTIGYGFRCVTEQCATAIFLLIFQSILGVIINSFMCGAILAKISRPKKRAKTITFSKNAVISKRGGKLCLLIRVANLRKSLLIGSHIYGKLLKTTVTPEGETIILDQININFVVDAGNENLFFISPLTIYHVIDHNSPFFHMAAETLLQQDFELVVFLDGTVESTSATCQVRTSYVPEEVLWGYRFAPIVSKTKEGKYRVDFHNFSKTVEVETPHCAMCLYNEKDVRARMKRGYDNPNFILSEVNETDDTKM
Each line names hits and unclear results; the compound was inactive in the other large screens.

CC(=O)Nc1ccc(S(=O)(=O)N2CCN(c3nc(NC4CCCC4)c4ccccc4n3)CC2)cc1	none (no result: ROMK primary)
CCOC(=O)C1=C(N)OC2=C(C(=O)CCC2)C1c1ccc(C)s1 (stereo not given)	none (no result: ROMK primary)
COc1ccc(NC(=O)CN2CCN(Cc3ccc4c(c3)OCO4)CC2)cc1OC	L major viab 71.1
COCCOC(=O)C1=C(C)OC(N)=C(C#N)C1c1ccc2c(c1)OCO2 (stereo not given)	none
COc1ccc(N2CCN(C(CNC(=O)C(=O)NCC3CCCO3)c3ccco3)CC2)cc1 (stereo not given)	none
O=C(CC(C(=O)N1CCc2ccccc21)n1ccnc1)NCC1CCCO1 (stereo not given)	none (no result: ROMK primary)
O=C(C[n+]1cnn(CC(=O)c2ccc(Cl)cc2Cl)c1)c1ccc([N+](=O)[O-])cc1	L major viab 83.5 (no result: ROMK primary)
CC(O)C(C(=O)OCc1ccc([N+](=O)[O-])cc1)N1C(=O)c2ccccc2C1=O (stereo not given)	none (no result: Cl transport mod)
CCc1ccc(C(=O)NC(CC(C)C)C(=O)O)cc1 (stereo not given)	Cl transport mod 4.68
O=C(COC(=O)c1cc(=O)[nH]c(=O)[nH]1)NCc1ccccc1	none (no result: ROMK primary)
Cc1cccc(NC(=O)C2CCN(S(=O)(=O)c3c(C)noc3/C=C/c3ccco3)CC2)n1	L major viab 98.7
CCCC1(CCC)NC(=O)N(CC(=O)N2CCN(C(=O)c3ccco3)CC2)C1=O	none
COC(=O)C1=CN(Cc2ccc(OC)cc2)C=C(C(=O)OC)C1c1cccs1	L major viab 100
Cc1ccc(NC(=O)CSCC(=O)N2c3ccccc3CCc3ccccc32)cc1	L major viab 67
O=C(CNC(=O)c1ccc(S(=O)(=O)N2CCCC2)cc1)N/N=C/c1ccc(Cl)cc1Cl	L major viab 69
Cc1[nH]c(=S)[nH]c(=O)c1CCOc1ccccc1	none (no result: Cl transport mod)
C/C(N)=C(/C#N)C(=O)COC(=O)c1oc2ccccc2c1COC(C)C	none
O=C(c1ccc2c(c1)OCCO2)C1CCN(C(=O)c2ccc(F)cc2)CC1	none (no result: ROMK primary)
CC(=O)c1c(N2CCN(Cc3ccccc3)CC2)[nH]c(-c2ccccc2)nc1=S	Cl transport mod 45, ROMK primary 7.5
CC(C)Cn1c2c(c(=O)[nH]c1=O)C(C(F)(F)F)(C(F)(F)F)N=C(CCC1CCCCC1)N2	L major viab 79.8
COc1cc(C(=O)NCC(c2cccnc2)N2CCN(c3ccccc3)CC2)cc(OC)c1OC (stereo not given)	L major viab 67 (no result: ROMK primary)
Clc1ccc(-n2ncc3c(NCCN4CCOCC4)ncnc32)cc1	L major viab 86 (no result: ROMK primary)
CC1CCc2cc(F)ccc2N1C(=O)CSc1nnc2c(n1)[nH]c1ccccc12 (stereo not given)	none (no result: ROMK primary)
Cc1ccc(S(=O)(=O)n2nccc2-c2c(-c3ccc(Cl)cc3)noc2C)cc1	none (no result: L major viab, Diaph act CS, WT yeast gro inh, Diaph inh CS, ROMK primary)
C=CCn1c(SCC(=O)c2ccc(O)c(O)c2)nnc1-c1ccccc1OC	Diaph inh CS 64
C=C(C)Cn1c(-c2ccc(OC)cc2)nc2ccccc21	L major viab 54.5 (no result: Cl transport mod)
CC(C)c1ccc(/C=C/C(=O)Nc2ccc(CN3CCOCC3)cc2)cc1	none (no result: L major viab, Diaph act CS, WT yeast gro inh, Diaph inh CS, ROMK primary)
O=C(O)C1CCN(C(=O)CCc2ccccc2)CC1	none (no result: L major viab, Diaph act CS, WT yeast gro inh, Diaph inh CS, ROMK primary)
O=C(NCCCN1CCOCC1)c1ccccc1-c1ccccc1	WT yeast gro inh 74 (no result: Cl transport mod, ROMK primary)
C=CCNCCCOc1ccc(Cl)cc1Br	L major viab 78
CCOc1ccc(N2CSC3=C(C#N)C(c4ccco4)CC(=O)N3C2)cc1 (stereo not given)	none
COc1cccc(-n2nnc3c(=O)n(CC(=O)N4CCC(Cc5ccccc5)CC4)cnc32)c1	L major viab 93.5 (no result: Cl transport mod)
OC(C#CCCN1CCCCC1)(c1ccccc1)c1ccccc1	none (no result: L major viab, Diaph act CS, WT yeast gro inh, Diaph inh CS, ROMK primary)
CCOC(=O)Cc1csc(NC(=S)NC(=O)c2ccccc2Br)n1	Cl transport mod 50 (no result: ROMK primary)
Cc1ccc(-c2nc(N)sc2-c2ccccc2)cc1C	WT yeast gro inh 73 (no result: ROMK primary)
CCOC(=O)c1c(C)sc2c1N(C(=O)CN(CC)CC)c1cc(Cl)ccc1S2	none
Cc1cc(C)n(C(=O)CNC(=O)/C=C/c2ccccc2)n1	none
O=C(O)CSc1ncnc2sc(-c3ccccc3)cc12	none
Cc1cccc(C(=O)N(c2ccccn2)C(C)c2ccco2)c1 (stereo not given)	L major viab 56
CC1CN(C(=O)Nc2ccc3c(c2)OCO3)CC(C)O1 (stereo not given)	none (no result: Cl transport mod)
Clc1ccc(-n2ncc3c(NCCCn4ccnc4)ncnc32)cc1	L major viab 100 (no result: Cl transport mod)
CC(C)CCn1nnnc1C(c1ccc(F)cc1)N1CCN(C(=O)c2ccco2)CC1 (stereo not given)	L major viab 55 (no result: Cl transport mod)
CCOC(=O)C1=NN(c2ccc(C)cc2)CC1C(=O)OC (stereo not given)	none
COc1ccccc1NS(=O)(=O)c1cc(NC(=O)CNC(=O)c2ccccc2)ccc1C	L major viab 63.9
O=C(Nc1nc2ccccc2[nH]1)C12CC3CC(CC(C3)C1)C2	L major viab 90.5
CCc1nnc(N/N=C/c2c(Cl)cccc2Cl)n1N	L major viab 50
CC(=O)NC1=NN(C(C)=O)C(C)(c2ccccc2)S1 (stereo not given)	none (no result: Cl transport mod, ROMK primary)
O=C(O)c1ccccc1OCc1ccccc1Br	none
O=C(NCCCN1CCOCC1)NC12CC3CC(CC(C3)C1)C2	none (no result: ROMK primary)
CCc1nc(SCC(=O)N2CC(=O)Nc3ccccc32)c2c(C)c(C)sc2n1	Cl transport mod 5.5 (no result: ROMK primary)
COc1ccc(S(=O)(=O)N2CCC(O)(c3cccnc3)CC2)cc1OC	none
O=C(NC1CCCCC1)N1CCN(c2ncccn2)CC1	none (no result: Cl transport mod, ROMK primary)
CC(=O)NC(=S)Nc1ccc(S(=O)(=O)N(C)Cc2ccccc2)cc1	none
O=c1/c(=C/c2ccccn2)sc2nc3ccccc3n12	none (no result: Cl transport mod)
CCN1CCN(Cc2ccc(NC(=O)c3cc(NC(=O)c4cnnc5ccccc45)cc(OC)c3)cc2C(F)(F)F)CC1	none (no result: L major viab, Diaph act CS, WT yeast gro inh, Diaph inh CS, ROMK primary)
Oc1[nH]c(=S)sc1/C=C1\C(c2ccccc2)=Nc2ccccc21	L major viab 83 (no result: ROMK primary)
C=CCn1c(-c2ccc(C)cc2)nc2ccccc21	L major viab 87.3 (no result: Cl transport mod)
CC(C)NC(=S)N=Nc1c(O)[nH]c2ccc([N+](=O)[O-])cc12	none
CCCCCCCCOC(=O)CCn1[nH]c(=O)c2ccccc2c1=O	WT yeast gro inh 80 (no result: ROMK primary)
O=C(CN1CCN(CCOCCO)CC1)N1c2ccccc2Sc2ccc(Cl)cc21	none (no result: Cl transport mod)
FC(F)(F)c1cccc(N2CCN(Cc3ccoc3)CC2)c1	L major viab 93 (no result: ROMK primary)
Cc1ccccc1OS(=O)(=O)c1cn(C)c(=O)n(C)c1=O	none (no result: ROMK primary)
CCC(=O)Nc1ccc(C(=O)CSc2nnc(-c3ccc(NS(C)(=O)=O)cc3)n2C)cc1OC	none (no result: ROMK primary)
CC(C)OP(=O)(OC(C)C)C(C)NC(=O)Cc1ccccc1 (stereo not given)	none
